Our source for the inhibition in vivo, EC50 and inhibition values is ChEMBL document CHEMBL1142330, “Omega-(2-Naphthyloxy) amino alkanes as a novel class of anti-hyperglycemic and lipid lowering agents” (Bioorg Med Chem, 2008).

Test [1] has as its system Rattus norvegicus. In words: Antidiabetic activity in sucrose loaded albino Sprague-Dawley rat model assessed as decrease in blood glucose level at 100 mg/kg, po. The class given is functional. The procedure, abridged:
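Male Sprague–Dawley rats were fasted overnight and used in groups of five. Baseline blood was taken, then test sample was gavaged at 100 mg/kg. A sucrose load of […] followed 30 min later.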

Test [2] relates to Rattus norvegicus. The test is described as follows: Antidiabetic activity in streptozotocin-induced diabetic albino Sprague-Dawley rat model assessed as decrease in blood glucose level at 100 mg/kg, po. The class given is functional. The procedure, abridged: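 Overnight-fasted rats received streptozotocin 60 mg/kg i.p. in 100 mM citrate buffer, pH 4.5. After 48 h, animals with glucometer glucose of 200–400 mg/dl were grouped (n=6). Sample in 1% gum acacia was given orally at 100 mg/kg; controls received vehicle.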

Test [3] relates to Rattus norvegicus. In words: Antidiabetic activity in sucrose challenged streptozotocin-induced diabetic albino Sprague-Dawley rat model assessed as decrease in blood glucose level at 100 mg/kg, po. The class given is functional. An outline of the steps: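 Diabetes was induced in overnight-fasted rats with streptozotocin 60 mg/kg i.p. in 100 mM citrate buffer, pH 4.5. Rats with glucose of 150–250 mg/dl at 48 h were selected. A sucrose load of 2.5 g/kg was given 30 min after oral dosing. Glucose was measured at 30–300 min and 24 h. Food was withheld, water allowed.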

For test [4], the system named is Rattus norvegicus. The test is described as follows: Inhibition of cholesterol level in triton treated Charles Foster rat at 100 mg/kg, po. The class given is functional. An outline of the steps:
(§1)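 Male Charles Foster rats (200–225 g) were used, six per group. They received Triton WR-1339 200 mg/kg i.p. together with oral compound at 100 mg/kg in 2% aqueous gum acacia, over 18 h; vehicle controls were included. Rats were then fasted overnight and bled retro-orbitally. Serum total cholesterol, phospholipids and triglyceride were assayed.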

Test [5] relates to Rattus norvegicus. The test is described as follows: Inhibition of phospholipids level in triton treated Charles Foster rat at 100 mg/kg, po. The class given is functional. An outline of the steps: as §1
Test [6] concerns Rattus norvegicus. In words: Inhibition of triglyceride level in triton treated Charles Foster rat at 100 mg/kg, po. The class given is functional. An outline of the steps: as §1
The test system of test [7] is Mus musculus. The test is described as follows: Antidiabetic activity in db/db mouse at 100 mg/kg after 5 hrs on day 3. The class given is functional.
In test [8] the test system is Mus musculus. In words: Antidiabetic activity in db/db mouse at 100 mg/kg after 24 hrs on day 3. The class given is functional.
Test [9] concerns the target T1, Peroxisome proliferator-activated receptor gamma (Homo sapiens, UniProt P37231).
T1 sequence (P37231 whole entry): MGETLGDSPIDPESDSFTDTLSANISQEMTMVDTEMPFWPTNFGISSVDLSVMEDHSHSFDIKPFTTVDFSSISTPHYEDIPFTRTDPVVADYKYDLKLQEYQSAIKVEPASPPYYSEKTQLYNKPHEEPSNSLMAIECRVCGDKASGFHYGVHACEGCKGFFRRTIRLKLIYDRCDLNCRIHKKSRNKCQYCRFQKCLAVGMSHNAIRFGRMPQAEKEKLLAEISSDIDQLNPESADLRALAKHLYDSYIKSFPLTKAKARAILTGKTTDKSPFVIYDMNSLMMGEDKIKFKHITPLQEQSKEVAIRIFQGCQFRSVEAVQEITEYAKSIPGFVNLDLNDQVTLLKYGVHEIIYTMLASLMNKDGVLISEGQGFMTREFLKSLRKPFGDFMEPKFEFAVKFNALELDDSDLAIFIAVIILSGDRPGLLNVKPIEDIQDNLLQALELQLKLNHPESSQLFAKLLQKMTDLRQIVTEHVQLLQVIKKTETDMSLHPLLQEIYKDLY
In words: Binding affinity at PPARgamma.

In test [10] the test system is Rattus norvegicus. In words: Antidiabetic activity in glucose loaded albino Sprague-Dawley rat model assessed as decrease in blood glucose level at 100 mg/kg, po. The class given is functional. The procedure, abridged:
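Rats in groups of five were bled at baseline, then gavaged with test sample at 100 mg/kg. A glucose load of 2 g/kg was given 30 min later. Blood was collected at 30, 60, 90 and 120 min.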

For test [11], the system named is Syrian golden hamster. The test is described as follows: Inhibition of triglyceride level in Syrian golden hamster at 300 umol/kg after 10 days. The class given is functional. Conditions: Mesocricetus auratus, 240 h.
Test [12] concerns Syrian golden hamster. The test is described as follows: Inhibition of cholesterol level in Syrian golden hamster at 300 umol/kg after 10 days. The class given is functional. The note with it: Mesocricetus auratus, 240 h.
Test [13] relates to Syrian golden hamster. The test is described as follows: Inhibition of HDL level in Syrian golden hamster at 300 umol/kg after 10 days. The class given is functional. Conditions: Mesocricetus auratus, 240 h.
In test [14] the test system is Syrian golden hamster. The test is described as follows: Inhibition of glucose level in Syrian golden hamster at 300 umol/kg after 10 days. The class given is functional. Conditions: Mesocricetus auratus, 240 h.
Test [15] relates to Syrian golden hamster. In words: Inhibition of glycerol level in Syrian golden hamster at 300 umol/kg after 10 days. The class given is functional. Conditions: Mesocricetus auratus, 240 h.
Test [16] has as its target T2, Peroxisome proliferator-activated receptor alpha (Homo sapiens) (UniProt Q07869).
T2 sequence (whole entry): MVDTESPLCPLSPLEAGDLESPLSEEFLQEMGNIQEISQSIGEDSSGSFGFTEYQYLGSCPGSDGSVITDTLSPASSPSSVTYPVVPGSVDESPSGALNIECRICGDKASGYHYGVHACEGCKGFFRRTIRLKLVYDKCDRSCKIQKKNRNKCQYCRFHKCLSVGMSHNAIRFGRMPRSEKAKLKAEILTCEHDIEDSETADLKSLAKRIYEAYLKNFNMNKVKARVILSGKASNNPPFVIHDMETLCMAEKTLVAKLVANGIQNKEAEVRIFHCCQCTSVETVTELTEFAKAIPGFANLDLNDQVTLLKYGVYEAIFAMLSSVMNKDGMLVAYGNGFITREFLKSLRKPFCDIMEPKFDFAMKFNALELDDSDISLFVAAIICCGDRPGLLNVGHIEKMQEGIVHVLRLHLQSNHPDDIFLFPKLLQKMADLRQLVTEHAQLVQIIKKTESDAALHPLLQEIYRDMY
In words: Inhibition of PPARalpha at 50 uM.

For test [17], the target named is T3, Peroxisome proliferator-activated receptor delta (Homo sapiens) (UniProt Q03181).
T3 sequence (whole entry): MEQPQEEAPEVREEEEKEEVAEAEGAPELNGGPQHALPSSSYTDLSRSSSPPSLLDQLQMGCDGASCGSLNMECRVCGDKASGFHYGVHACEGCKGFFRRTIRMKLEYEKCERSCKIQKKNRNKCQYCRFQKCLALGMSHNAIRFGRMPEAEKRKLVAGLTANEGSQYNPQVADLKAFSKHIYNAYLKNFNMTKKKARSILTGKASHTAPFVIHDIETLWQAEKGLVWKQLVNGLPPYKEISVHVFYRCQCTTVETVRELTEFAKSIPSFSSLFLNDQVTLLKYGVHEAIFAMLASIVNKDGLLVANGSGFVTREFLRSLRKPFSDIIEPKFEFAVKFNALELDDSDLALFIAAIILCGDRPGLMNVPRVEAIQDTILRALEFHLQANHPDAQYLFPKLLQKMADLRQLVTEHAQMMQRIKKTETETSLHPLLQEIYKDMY
In words: Inhibition of PPARdelta at 3 uM.

SMILES strings stand for the structures.

With `c1ccc(CNCCOc2ccc3ccccc3c2)cc1`, the inhibition in vivo at 100 mg/kg with Rattus norvegicus [1] was 64%; in the test on Rattus norvegicus [2], 13%; in the test on Rattus norvegicus [3] it was 69.5%; with Rattus norvegicus [4], 31%; with Rattus norvegicus [5], 34%; with Rattus norvegicus [6] it was 37%. The inhibition in vivo at 100 mg/kg in the test on Mus musculus [7] is 7%; in the test on Mus musculus [8] it was 11.6%; in the test on Rattus norvegicus [10], 37.6%. This compound also showed an EC50 in test [9] of 0.4 µM. Besides, the inhibition in vivo at 300 µmol/kg in the test with Syrian golden hamster [11] is 37%; in the test on Syrian golden hamster [12] it was 14%; in the test with Syrian golden hamster [13] it was 13%; in the test with Syrian golden hamster [14], 9.5%; in the test on Syrian golden hamster [15], 10%. Further, the values for the inhibition in test [16] and in test [17] were 36.2% and 31.3%, respectively.
For the compound `Cc1ccc(S(=O)(=O)NC(=O)NN2CC3CCCC3C2)cc1` (stereo not given) [GLICLAZIDE], the inhibition in vivo at 100 mg/kg in the test on Rattus norvegicus [1] came out at 44.8%; in the test on Rattus norvegicus [2], 27.7%.
In the case of `CCCN(CCCOc1ccc2ccccc2c1)c1ccc(OC)cc1`, the inhibition in vivo at 100 mg/kg with Rattus norvegicus [1] is 37.2%; in the test with Rattus norvegicus [4] it was 14%; in the test on Rattus norvegicus [5] it was 27%; with Rattus norvegicus [6] it was 12%; in the test on Rattus norvegicus [10], 11.6%. Moreover, the results for the inhibition in [16] and in test [17] were 10.9% and 9.6%, respectively.
For `c1ccc(CNCCCCOc2ccc3ccccc3c2)cc1`, the inhibition in vivo at 100 mg/kg in the test on Rattus norvegicus [1] came to 16%; in the test on Rattus norvegicus [4], 10.1%; with Rattus norvegicus [5], 18%; with Rattus norvegicus [6] it was 5%; in the test with Rattus norvegicus [10], 8.89%. Moreover, the inhibition in [16] worked out at 21.3%; in test [17], 22.4%.
Turning to `CCCCN(CCCOc1ccc2ccccc2c1)c1ccc(OC)cc1`, the inhibition in vivo at 100 mg/kg amounted to 4.4% in the test with Rattus norvegicus [1]; 15% in the test on Rattus norvegicus [4]; 25% with Rattus norvegicus [5]; 17% with Rattus norvegicus [6]; 13.5% in the test on Rattus norvegicus [10]. Further, the inhibition in test [16] was 8.5%; in [17], 8.4%.
As to `COc1ccc(NCCOc2ccc3ccccc3c2)cc1`, the inhibition in vivo at 100 mg/kg in the test with Rattus norvegicus [1] turned out to be 19.4%; with Rattus norvegicus [10] it was 10.6%. The inhibition amounted to 22.2% in test [16] and 24.6% in test [17].
Take `CCO[C@@H](Cc1ccc(OCCc2ccc(OS(C)(=O)=O)cc2)cc1)C(=O)O`: the inhibition in test [16] is 55.5%.
For the compound `COc1cccc(CNCCCOc2ccc3ccccc3c2)c1`, the inhibition in vivo at 100 mg/kg with Rattus norvegicus [1] was 8.3%; in the test with Rattus norvegicus [4], 14%; with Rattus norvegicus [5], 22%; in the test on Rattus norvegicus [6], 22%; in the test with Rattus norvegicus [10], 1.23%.
In the case of `c1ccc(CNCCCOc2ccc3ccccc3c2)cc1`, the inhibition in vivo at 100 mg/kg came to 40.5% with Rattus norvegicus [1] and 13.8% in the test with Rattus norvegicus [10]. Further, the inhibition in test [16] amounted to 28.4%; in [17], 29.1%.
On to `COc1ccc(NCCCCOc2ccc3ccccc3c2)cc1`, for which the inhibition in vivo at 100 mg/kg in the test with Rattus norvegicus [1] worked out at 5.09%; in the test with Rattus norvegicus [4] it was 24%; in the test with Rattus norvegicus [5], 36%; with Rattus norvegicus [6], 22%; with Rattus norvegicus [10], 3.89%. Also, the inhibition in test [16] was found to be 18.3%; in [17] it was 16.3%.
With `COc1ccc(Cl)cc1C(=O)NCCc1ccc(S(=O)(=O)NC(=O)NC2CCCCC2)cc1` [GLYBURIDE], the inhibition in vivo at 100 mg/kg is 33.9% in the test on Rattus norvegicus [1] and 32.8% in the test with Rattus norvegicus [2].
For `Cc1ccc(NCCOc2ccc3ccccc3c2)cc1`, the inhibition in vivo at 100 mg/kg came out at 6.99% in the test on Rattus norvegicus [1]; 27% with Rattus norvegicus [4]; 30% in the test with Rattus norvegicus [5]; 18% in the test with Rattus norvegicus [6]; 2.45% in the test with Rattus norvegicus [10].
Regarding `Cc1ccc(NCCCCOc2ccc3ccccc3c2)cc1`, the inhibition in vivo at 100 mg/kg is 6.9% in the test on Rattus norvegicus [1] and 3.21% in the test on Rattus norvegicus [10].
For the compound `C/C=C1\C(=O)C[C@H]2[C@@H]3CCC4=CC(=O)CC[C@]4(C)[C@H]3CC[C@]12C` [GUGGULSTERONE], the figures for the inhibition in vivo at 100 mg/kg with Rattus norvegicus [4], with Rattus norvegicus [5] and with Rattus norvegicus [6] were 34%, 33% and 30%, respectively.
On to `COc1ccc(N(CCCOc2ccc3ccccc3c2)CC(=O)O)cc1`, for which the inhibition in vivo at 100 mg/kg was found to be 21.5% with Rattus norvegicus [1]; 23.8% in the test with Rattus norvegicus [4]; 16.9% in the test with Rattus norvegicus [5]; 13% with Rattus norvegicus [6]; 15.5% in the test with Rattus norvegicus [10]. In addition, the inhibition in vivo at 300 µmol/kg in the test on Syrian golden hamster [11] is 44%; with Syrian golden hamster [12], 21%; in the test with Syrian golden hamster [13] it was 11%; in the test on Syrian golden hamster [14], 22%; in the test with Syrian golden hamster [15], 23%. In addition, the inhibition in test [16] stood at 25.4%; in [17], 20.2%.
Consider `COc1ccc(N(C)CCCOc2ccc3ccccc3c2)cc1`, for which the inhibition in vivo at 100 mg/kg amounted to 14.5% with Rattus norvegicus [1]; 11% in the test on Rattus norvegicus [4]; 19% in the test with Rattus norvegicus [5]; 15% in the test with Rattus norvegicus [6]; 8.2% in the test with Rattus norvegicus [10]. The inhibition in test [16] stood at 22.5%; in test [17], 19.3%.
Consider `CCN(CCCOc1ccc2ccccc2c1)c1ccc(OC)cc1`, for which the inhibition in vivo at 100 mg/kg with Rattus norvegicus [1] was determined as 13.5%; in the test with Rattus norvegicus [10], 6.88%. The inhibition in [16] was 20.3%; in test [17], 17.3%.
For `CCCCCCCCNCCCOc1ccc2ccccc2c1`, in that order: 32%, 17%, 11.4% and 7.9%.
